The nature of data set [1]: Cytotoxicity against human Raji cells assessed as cell viability at 1000 molar ratio by trypan blue staining method.
Data set [2] has as its system Mus musculus. The data set is described as follows: Inhibition of DMBA-initiated/TPA-promoted carcinogenesis in ICR mouse assessed as mouse bearing papillomas at 85 nmol administered 1 hr before TPA treatment measured after 19 weeks by two-stage carcinogenesis test. Type of data set: functional. Also noted: scale not given: the % may be the effect or the level left. The gist of the method:
(§1)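 Female SPF ICR mice, 6 weeks old, 15 per group, backs shaved. Initiation: topical DMBA (390 nmol) in 0.1 mL acetone. Promotion began one week later: TPA (1.7 nmol) in 0.1 mL acetone, twice weekly. Test compound (85 nmol) in 0.1 mL acetone applied topically 1 h before each promotion. Papilloma-bearing mice and papillomas per mouse scored weekly for 20 weeks. Tumor type confirmed histologically. Student's t-test.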

The subject of data set [3] is Mus musculus. The data set is described as follows: Inhibition of DMBA-initiated/TPA-promoted carcinogenesis in ICR mouse assessed as mouse bearing papillomas at 85 nmol administered 1 hr before TPA treatment measured after 16 weeks by two-stage carcinogenesis test. The class given is functional. Set-up: scale not given: the % may be the effect or the level left. The method, boiled down: as §1

The subject of data set [4] is Mus musculus. As to the kind of experiment: Inhibition of DMBA-initiated/TPA-promoted carcinogenesis in ICR mouse assessed as mouse bearing papillomas at 85 nmol administered 1 hr before TPA treatment measured after 13 weeks by two-stage carcinogenesis test. The class given is functional. Set-up: scale not given: the % may be the effect or the level left. The gist of the method:
as §1

Data set [5] deals with Mus musculus. As to the kind of experiment: Inhibition of DMBA-initiated/TPA-promoted carcinogenesis in ICR mouse assessed as mouse bearing papillomas at 85 nmol administered 1 hr before TPA treatment measured after 5 weeks by two-stage carcinogenesis test. The class given is functional. Also noted: scale not given: the % may be the effect or the level left. The method, boiled down: as §1

Data set [6] deals with Mus musculus. As to the kind of experiment: Inhibition of DMBA-initiated/TPA-promoted carcinogenesis in ICR mouse assessed as mouse bearing papillomas at 85 nmol administered 1 hr before TPA treatment measured after 1 week by two-stage carcinogenesis test. The class given is functional. Also noted: scale not given: the % may be the effect or the level left. The method, boiled down: as §1

The subject of data set [7] is Mus musculus. As to the kind of experiment: Inhibition of DMBA-initiated/TPA-promoted carcinogenesis in ICR mouse assessed as mouse bearing papillomas at 85 nmol administered 1 hr before TPA treatment measured after 17 weeks by two-stage carcinogenesis test. Type of data set: functional. Also noted: scale not given: the % may be the effect or the level left. The method, boiled down:
as §1

Data set [8] deals with Mus musculus. The data set is described as follows: Toxicity in topically treated ICR mouse assessed as inflammation. Type of data set: organism-based. The conditions noted are these: in vivo, topical_or_ocular. The method, boiled down: (§2)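 Treated areas of shaved back skin were inspected during the DMBA/TPA two-stage study, where test compound (85 nmol in acetone) was applied topically before each twice-weekly TPA promotion. Scored for lesional damage and for inflammation (edema, erosion, ulcer).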

Data set [9] relates to Mus musculus. As to the kind of experiment: Inhibition of DMBA-initiated/TPA-promoted carcinogenesis in ICR mouse assessed as mouse bearing papillomas at 85 nmol administered 1 hr before TPA treatment measured after 9 weeks by two-stage carcinogenesis test. The class given is functional. Set-up: scale not given: the % may be the effect or the level left. The method, boiled down: as §1

For data set [10], the system named is Mus musculus. The data set is described as follows: Inhibition of DMBA-initiated/TPA-promoted carcinogenesis in ICR mouse assessed as mouse bearing papillomas at 85 nmol administered 1 hr before TPA treatment measured after 4 weeks by two-stage carcinogenesis test. The class given is functional. Set-up: scale not given: the % may be the effect or the level left. The method, boiled down: as §1

Data set [11] relates to Mus musculus. As to the kind of experiment: Inhibition of DMBA-initiated/TPA-promoted carcinogenesis in ICR mouse assessed as mouse bearing papillomas at 85 nmol administered 1 hr before TPA treatment measured after 10 weeks by two-stage carcinogenesis test. Type of data set: functional. Set-up: scale not given: the % may be the effect or the level left. The gist of the method: as §1

The subject of data set [12] is Mus musculus. The data set is described as follows: Inhibition of DMBA-initiated/TPA-promoted carcinogenesis in ICR mouse assessed as mouse bearing papillomas at 85 nmol administered 1 hr before TPA treatment measured after 15 weeks by two-stage carcinogenesis test. Type of data set: functional. Also noted: scale not given: the % may be the effect or the level left. The method, boiled down:
as §1

The test system of data set [13] is Mus musculus. As to the kind of experiment: Inhibition of DMBA-initiated/TPA-promoted carcinogenesis in ICR mouse assessed as mouse bearing papillomas at 85 nmol administered 1 hr before TPA treatment measured after 3 weeks by two-stage carcinogenesis test. Type of data set: functional. Set-up: scale not given: the % may be the effect or the level left. The gist of the method: as §1

Data set [14] concerns Mus musculus. The data set is described as follows: Inhibition of DMBA-initiated/TPA-promoted carcinogenesis in ICR mouse assessed as mouse bearing papillomas at 85 nmol administered 1 hr before TPA treatment measured after 6 weeks by two-stage carcinogenesis test. The class given is functional. Also noted: scale not given: the % may be the effect or the level left. The gist of the method: as §1

The test system of data set [15] is Mus musculus. The data set is described as follows: Inhibition of DMBA-initiated/TPA-promoted carcinogenesis in ICR mouse assessed as mouse bearing papillomas at 85 nmol administered 1 hr before TPA treatment measured after 7 weeks by two-stage carcinogenesis test. Type of data set: functional. Set-up: scale not given: the % may be the effect or the level left. The gist of the method: as §1

The test system of data set [16] is Mus musculus. The data set is described as follows: Inhibition of DMBA-initiated/TPA-promoted carcinogenesis in ICR mouse assessed as mouse bearing papillomas at 85 nmol administered 1 hr before TPA treatment measured after 20 weeks by two-stage carcinogenesis test. Type of data set: functional. Also noted: scale not given: the % may be the effect or the level left. The method, boiled down: as §1

In data set [17] the test system is Mus musculus. The data set is described as follows: Inhibition of DMBA-initiated/TPA-promoted carcinogenesis in ICR mouse assessed as mouse bearing papillomas at 85 nmol administered 1 hr before TPA treatment measured after 8 weeks by two-stage carcinogenesis test. Also noted: scale not given: the % may be the effect or the level left. The class given is functional. The gist of the method:
as §1

Data set [18] is filed under the species Mus musculus. The data set is described as follows: Toxicity in ICR mouse assessed as change in body weight. The class given is organism-based. The conditions noted are these: in vivo. The gist of the method:
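Mice from the DMBA/TPA two-stage skin study received topical test compound in acetone before each TPA promotion. Body-weight gain was followed during the 20-week experiment. Food and water ad libitum, five mice per cage at 24 ± 2 °C.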

In data set [19] the test system is Mus musculus. As to the kind of experiment: Inhibition of DMBA-initiated/TPA-promoted carcinogenesis in ICR mouse assessed as mouse bearing papillomas at 85 nmol administered 1 hr before TPA treatment measured after 14 weeks by two-stage carcinogenesis test. Type of data set: functional. Set-up: scale not given: the % may be the effect or the level left. The method, boiled down: as §1

Data set [20] deals with Mus musculus. As to the kind of experiment: Inhibition of DMBA-initiated/TPA-promoted carcinogenesis in ICR mouse assessed as mouse bearing papillomas at 85 nmol administered 1 hr before TPA treatment measured after 2 weeks by two-stage carcinogenesis test. Type of data set: functional. Set-up: scale not given: the % may be the effect or the level left. The method, boiled down:
as §1

The subject of data set [21] is Mus musculus. The data set is described as follows: Toxicity in topically treated ICR mouse assessed as lesional damage. The class given is organism-based. The conditions noted are these: in vivo, topical_or_ocular. The gist of the method: as §2
Data set [22] has as its system Mus musculus. The data set is described as follows: Inhibition of DMBA-initiated/TPA-promoted carcinogenesis in ICR mouse assessed as mouse bearing papillomas at 85 nmol administered 1 hr before TPA treatment measured after 12 weeks by two-stage carcinogenesis test. Also noted: scale not given: the % may be the effect or the level left. The class given is functional. The gist of the method: as §1

Data set [23] concerns Mus musculus. The data set is described as follows: Inhibition of DMBA-initiated/TPA-promoted carcinogenesis in ICR mouse assessed as mouse bearing papillomas at 85 nmol administered 1 hr before TPA treatment measured after 11 weeks by two-stage carcinogenesis test. The class given is functional. Set-up: scale not given: the % may be the effect or the level left. The method, boiled down:
as §1

Data set [24] relates to Mus musculus. As to the kind of experiment: Inhibition of DMBA-initiated/TPA-promoted carcinogenesis in ICR mouse assessed as mouse bearing papillomas at 85 nmol administered 1 hr before TPA treatment measured after 18 weeks by two-stage carcinogenesis test. The class given is functional. Also noted: scale not given: the % may be the effect or the level left. The method, boiled down:
as §1

Experimental findings from ChEMBL document CHEMBL1649407, “Part I: Synthesis, cancer chemopreventive activity and molecular docking study of novel quinoxaline derivatives” (Eur J Med Chem, 2011) are described below.

Broadly, the viability is a read-out of living cells in per cent, often relative to untreated cells.

On to `COc1ccccc1/C=N/Nc1nc2ccccc2[nH]c1=O`, for which the viability at 1000 molar ratio in data set [1] (Raji cells) stood at 60%.

As to `Clc1nc2ccccc2nc1Cl`, the viability at 1000 molar ratio in data set [1] (raji) turned out to be 50%.

Regarding `CCOC(=O)CN(/N=C/c1ccccc1OC)c1nc2ccccc2n(CC(=O)OCC)c1=O`, the viability at 1000 molar ratio in [1] (Raji cells) was 60%.

Regarding `c1ccc2nc3c(nc2c1)nc1ccccn13`, in data set [1] (Raji cells), the viability at 1000 molar ratio was 60%.

As to `N#Cc1c(-c2ccc(F)cc2)nc(Sc2nc3ccccc3nc2Cl)[nH]c1=O`, the viability at 1000 molar ratio in data set [1] (Raji cells) amounted to 60%.

As for `Nc1nc2ccccc2[nH]c1=O`, the viability at 1000 molar ratio in data set [1] (Raji cells) was found to be 60%.

Regarding `C=CCn1c(=O)c(N/N=C/c2ccccc2OC)nc2ccccc21`, the viability at 1000 molar ratio in data set [1] (Raji cells) is 60%.

For `O=c1[nH]c2ccccc2nc1Cl`, in data set [1] (Raji cells), the viability at 1000 molar ratio worked out at 50%.

`Oc1nc2ccccc2nc1O`: in data set [1] (Raji cells), the viability at 1000 molar ratio is 60%.

As for `N#Cc1c(-c2ccc(O)cc2)nc(Sc2nc3ccccc3nc2Cl)[nH]c1=O`, in data set [1] (Raji cells), the viability at 1000 molar ratio was 60%.

As for `NNc1nc2ccccc2[nH]c1=O`, the viability at 1000 molar ratio in [1] (Raji cells) came out at 60%.

Regarding `CCOC(=O)Cn1c(=O)c(N/N=C/c2ccccc2OC)nc2ccccc21`, in data set [1] (Raji cells), the viability at 1000 molar ratio is 60%.

As to `CCOC(=O)Cn1c(=O)c(N/N=C/c2ccccc2)nc2ccccc21`, the viability at 1000 molar ratio in [1] (Raji cells) was 60%.

Regarding `Clc1nc2ccccc2nc1SCc1nc2ccccc2[nH]1`, the viability at 1000 molar ratio in data set [1] (Raji cells) came out at 60%.

For the molecule `c1ccc2nc3c(nc2c1)[nH]c1cccc[n+]13`, the viability at 1000 molar ratio in data set [1] (Raji cells) was 60%.

As for `Clc1nc2ccccc2nc1Sc1nc2ccccc2[nH]1`, the viability at 1000 molar ratio in data set [1] (Raji cells) was 60%.

In the case of `C=CCn1c(=O)c(N/N=C/c2ccccc2)nc2ccccc21`, the viability at 1000 molar ratio in data set [1] (Raji cells) was 60%.

Consider `N#Cc1c(-c2ccccc2)nc(Sc2nc3ccccc3nc2Cl)[nH]c1=O`, for which, in data set [1] (Raji cells), the viability at 1000 molar ratio came out at 60%.

For the molecule `C=CCN(/N=C/c1ccccc1OC)c1nc2ccccc2n(CC=C)c1=O`, the Activity in the data set on Mus musculus [2] was determined as 86.6%; in the data set with Mus musculus [3] it was 66.6%; in the data set with Mus musculus [4], 46.6%; in the data set with Mus musculus [5] it was 0%; in the data set with Mus musculus [6], 0%; with Mus musculus [7], 73.3%. Also, the Activity result in the data set on Mus musculus [8] was “Non-toxic”; in the data set with Mus musculus [9] it was 13.3%; in the data set with Mus musculus [10], 0%; in the data set with Mus musculus [11] it was 20%; with Mus musculus [12], 60%; in the data set with Mus musculus [13], 0%. Moreover, the Activity with Mus musculus [14] is 0%; in the data set with Mus musculus [15], 0%; in the data set with Mus musculus [16], 86.6%; in the data set with Mus musculus [17] it was 13.3%; in the data set filed under Mus musculus [18] it was “Non-toxic”; in the data set on Mus musculus [19] it was 60%. The Activity was 0% in the data set on Mus musculus [20]; “Non-toxic” in the data set with Mus musculus [21]; 33.3% in the data set on Mus musculus [22]; 26.6% in the data set on Mus musculus [23]; 80% in the data set on Mus musculus [24]. Further, the viability at 1000 molar ratio in data set [1] (Raji cells) amounted to 60%.

Consider `O=c1[nH]c2ccccc2nc1N/N=C/c1ccccc1`, for which, in [1] (Raji cells), the viability at 1000 molar ratio turned out to be 60%.
